Experimental data published in ChEMBL document CHEMBL1275590, “Novel arylimidamides for treatment of visceral leishmaniasis” (Antimicrob Agents Chemother, 2010).

What was measured:
Mus musculus [1] = assay: Toxicity in BALB/c mouse assessed as gastric inflammation at 150 mg/kg/day, po; assay type: organism-based, Stomach; set-up: route oral; details: in vivo
Mus musculus [2] = assay: Toxicity in BALB/c mouse assessed as splenic lymphoid depletion at 150 mg/kg/day, po; assay type: organism-based; set-up: route oral; details: in vivo
How it was run: (§1)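 Five-day repeat-dose study in female BALB/c mice (n = 5 per dose level): oral dosing once daily for five consecutive days in sterile water prepared fresh daily under yellow light, 20 ml/kg. Vehicle controls received sterile water only. Clinical observations and body weights were recorded, with blood for hematology and serum chemistry taken on day 6 before necropsy. A veterinary pathologist examined formalin-fixed tissues.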

[3] = Half life in Swiss Webster mouse at 1 mg/kg, iv by HPLC-MS/MS analysis; assay type: ADME, organism-based; set-up: dose 1 mg/kg, route intravenous; details: in vivo
How it was run: (§2)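 Male Swiss Webster mice, n = 3 per time point. For i.v., the compound was dissolved in sterile water, diluted 1:1 with 2× saline, and given as a tail-vein bolus over ~10–20 s. For p.o., it was given by gavage in sterile water. Dose volume was 5 ml/kg. Parameters came from noncompartmental analysis.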

[4] = Half life in Swiss Webster mouse at 131 mg/kg, po by HPLC-MS/MS analysis; assay type: ADME, organism-based; set-up: dose 131 mg/kg, route oral; details: in vivo
How it was run: as §2, with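 “ml/kg. Terminal plasma was taken from 5 min to 72 h and measured by HPLC-MS/MS (calibration 2.5–10,000 nM).” for “ml/kg.”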

Mus musculus [5] = assay: Toxicity in BALB/c mouse assessed as tendency to startle at 50 mg/kg/day, ip administered for five days; assay type: organism-based; set-up: route intraperitoneal; details: in vivo
How it was run: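 Acute overt toxicity was checked in uninfected female BALB/c mice before the efficacy work. Compounds were given intraperitoneally once daily for 5 days, and mice were watched for clinical signs such as ruffled fur, hypoactivity, tremors, ataxia and startle, and for survival.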

Mus musculus [6] = assay: Toxicity in BALB/c mouse assessed as hypoactivity at 100 mg/kg/day, ip after second dose; assay type: organism-based; set-up: route intraperitoneal; details: in vivo
[7] = Tmax in Swiss Webster mouse at 1 mg/kg, iv by HPLC-MS/MS analysis; assay type: ADME, organism-based; set-up: dose 1 mg/kg, route intravenous; details: in vivo
How it was run: (§3)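 Male Swiss Webster mice (n = 3 per time point), single dose by oral gavage (sterile water solution) or tail-vein bolus i.v. (water diluted 1:1 with 2× saline, over ~10–20 s); dose volume 5 ml/kg. Terminal blood sampled from 5 min to 72 h postdose; plasma quantified by HPLC-MS/MS (positive-ion SRM). Noncompartmental analysis gave Cmax, Tmax, AUC0-∞, CL, Vss; bioavailability from p.o. versus i.v. exposure.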

[8] = Tmax in Swiss Webster mouse at 4.9 mg/kg, iv by HPLC-MS/MS analysis; assay type: ADME, organism-based; set-up: dose 4.9 mg/kg, route intravenous; details: in vivo; how it was run: as §3
Mus musculus [9] = assay: AUC (0 to infinity) in Swiss Webster mouse at 66 mg/kg, po by HPLC-MS/MS analysis; assay type: ADME, organism-based, Plasma; set-up: time infinity, dose 66 mg/kg, route oral; details: in vivo
How it was run: as §2, with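 “ml/kg. Terminal plasma was taken from 5 min to 72 h and measured by HPLC-MS/MS (calibration 2.5–10,000 nM).” for “ml/kg.”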

[10] = Cmax in Swiss Webster mouse at 66 mg/kg, po by HPLC-MS/MS analysis; assay type: ADME, organism-based; set-up: dose 66 mg/kg, route oral; details: in vivo
How it was run: as §2, with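 “ml/kg. Terminal plasma was taken from 5 min to 72 h and measured by HPLC-MS/MS (calibration 2.5–10,000 nM).” for “ml/kg.”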

[11] = Tmax in Swiss Webster mouse at 66 mg/kg, po by HPLC-MS/MS analysis; assay type: ADME, organism-based; set-up: dose 66 mg/kg, route oral; details: in vivo; how it was run: as §3
[12] = Tmax in Swiss Webster mouse at 131 mg/kg, po by HPLC-MS/MS analysis; assay type: ADME, organism-based; set-up: dose 131 mg/kg, route oral; details: in vivo; how it was run: as §3
Mus musculus [13] = assay: Toxicity in BALB/c mouse at 150 mg/kg/day, po administered for five days measured on day 5; assay type: organism-based; set-up: route oral; details: in vivo; how it was run: as §1
Mus musculus [14] = assay: Toxicity in BALB/c mouse assessed as occurrence of ruffled fur at 150 mg/kg/day, po administered for five days measured on day 4; assay type: organism-based; set-up: route oral; details: in vivo
How it was run: (§4)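 Female BALB/c mice (n = 5 per dose), dosed once daily for 5 consecutive days p.o. (20 ml/kg) or i.v. (10 ml/kg) with compound in sterile water, prepared fresh daily under yellow light. Vehicle controls n = 5 per route. Clinical observations, body weights, serum chemistry and hematology on day 6 before necropsy; histopathology of formalin-fixed tissues. Chemistry analysed by one-way ANOVA with Dunnett's posttest.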

Mus musculus [15] = assay: Toxicity in BALB/c mouse assessed as hyperactivity at 150 mg/kg/day, po administered for five days measured on day 5; assay type: organism-based; set-up: route oral; details: in vivo; how it was run: as §4
Mus musculus [16] = assay: Hepatotoxicity in BALB/c mouse assessed as ALT level in serum at 150 mg/kg/day, po administered for five days (Rvb= 36 U/L); assay type: toxicity, organism-based; set-up: route oral; details: in vivo
[17] = Induction of mutagenicity in Salmonella serovar Typhimurium TA 100 assessed as number of revertant colonies at 1 ug by Ames assay in presence of Aroclor 1254-induced rat liver S9 metabolic activation system; assay type: toxicity, subcellular, Salmonella enterica subsp. enterica serovar Typhimurium
How it was run: (§5)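 Ames plate incorporation with S. Typhimurium TA98 and TA100, with or without Aroclor 1254-induced rat liver S9 (10% vol/vol). Compound was dissolved in sterile water and serially diluted to 1–500 μg/plate. Positive controls were 2-nitrofluorene and sodium azide without S9, and 2-aminoanthracene with S9; sterile water and DMSO served as vehicles. Revertant colonies and background lawn were scored. A mutagen was defined as a mean revertant count at least 2-fold over solvent control. Single experiment.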

[18] = Induction of mutagenicity in Salmonella serovar Typhimurium TA 98 assessed as number of revertant colonies at 500 ug by Ames assay; assay type: toxicity, Salmonella enterica subsp. enterica serovar Typhimurium
How it was run: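 Plate incorporation test, S. Typhimurium TA98 (and TA100), with or without Aroclor 1254-induced rat liver S9 (10% vol/vol). Compound dissolved in sterile water, serially diluted to 1–1,000 or 1–500 μg/plate. Positive controls: 2-nitrofluorene and sodium azide without S9, 2-aminoanthracene with S9; water and DMSO vehicle controls. Revertant colonies and background lawn scored; mutagen if mean revertants ≥2-fold solvent control. Single experiment.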

Leishmania donovani [19] = assay: Antileishmanial activity against Leishmania donovani WR378 infected in golden Syrian hamster assessed as reduction in liver parasitemia at 10 mg/kg/day, po administered for five days; assay type: functional; details: 120 h
How it was run: (§6)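 11-day golden hamster VL model adapted from an 8-day method, using L. donovani WR378 metacyclic promastigotes. Dosing was oral, once daily for 5 days. Animals were euthanized on day 11 post-infection. Liver, spleen and femoral bone marrow (flushed with Schneider's medium) were harvested.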

Leishmania donovani [20] = assay: Antileishmanial activity against Leishmania donovani WR378 infected in golden Syrian hamster assessed as reduction in liver parasitemia at 50 mg/kg/day, po administered for five days; assay type: functional; details: 120 h; how it was run: as §6
Leishmania donovani [21] = assay: Antileishmanial activity against Leishmania donovani WR378 infected in golden Syrian hamster assessed as reduction in liver parasitemia at 100 mg/kg/day, po administered for five days; assay type: functional; details: 120 h; how it was run: as §6
Leishmania donovani [22] = assay: Antileishmanial activity against Leishmania donovani WR378 infected in golden Syrian hamster assessed as reduction in spleen parasitemia at 50 mg/kg/day, po administered for five days; assay type: functional; details: 120 h; how it was run: as §6
Mus musculus [23] = assay: Renal toxicity in BALB/c mouse assessed as blood urea nitrogen level in serum at 150 mg/kg/day, po administered for five days (Rvb= 29 mg/dl); assay type: organism-based; set-up: route oral; details: in vivo; how it was run: as §4
[24] = Induction of mutagenicity in Salmonella serovar Typhimurium TA 98 assessed as number of revertant colonies at 10 ug by Ames assay in presence of Aroclor 1254-induced rat liver S9 metabolic activation system; assay type: toxicity, subcellular, Salmonella enterica subsp. enterica serovar Typhimurium; how it was run: as §5
[25] = Drug level in Swiss Webster mouse kidney at 5 mg/kg, iv after 2 hrs by HPLC/UV analysis; details: read-out: Drug uptake

Which Activity (Mus musculus [1]) does the source give for `CCOc1cc(NC(=N)c2ccccn2)ccc1-c1ccc(-c2ccc(NC(=N)c3ccccn3)cc2OCC)o1` here?
The Activity was “Toxic”.

And the Activity (Mus musculus [2])?
The Activity was “Toxic”.

And the half-life [3]?
Its half-life is 17 h.

And the half-life [4]?
The half-life was 32 h.

What about the Activity (Mus musculus [5]) of the same molecule?
Its Activity is “Toxic”.

What about the Activity (Mus musculus [6]) of the same molecule?
Its Activity is “Toxic”.

What about the Tmax [7] of the same molecule?
Its Tmax is 5 min.

And the Tmax [8]?
The Tmax was 5 min.

What about the AUC (Mus musculus [9]) of the same molecule?
The AUC was 5.6 µM·h.

What about the Cmax [10] of the same molecule?
The Cmax was 0.4 µM.

What about the Tmax [11] of the same molecule?
Its Tmax is 2 h.

What about the Tmax [12] of the same molecule?
Its Tmax is 2 h.

What about the Activity (Mus musculus [13]) of the same molecule?
Its Activity is “Toxic”.

What about the Activity (Mus musculus [14]) of the same molecule?
The Activity was “Toxic”.

What about the Activity (Mus musculus [15]) of the same molecule?
The Activity was “Toxic”.

And the Activity (Mus musculus [16])?
The Activity was 220 U/L.

Which Activity [17] does the source give for `CC(C)Oc1cc(NC(=N)c2ccccn2)ccc1-c1ccc(-c2ccc(NC(=N)c3ccccn3)cc2OC(C)C)o1` here?
The Activity was 159.

And the Activity [18]?
The Activity was 28.

What about the inhibition in vivo at 10 mg/kg/day (Leishmania donovani [19]) of the same molecule?
Its inhibition in vivo at 10 mg/kg/day is 10%.

And the inhibition in vivo at 50 mg/kg/day (Leishmania donovani [20])?
The inhibition in vivo at 50 mg/kg/day was 76%.

What about the inhibition in vivo at 100 mg/kg/day (Leishmania donovani [21]) of the same molecule?
The inhibition in vivo at 100 mg/kg/day was 89%.

What about the inhibition in vivo at 50 mg/kg/day (Leishmania donovani [22]) of the same molecule?
Its inhibition in vivo at 50 mg/kg/day is 74%.

What about the Activity (Mus musculus [23]) of the same molecule?
The Activity was 29 U/L.

What about the Activity [24] of the same molecule?
The Activity was 38.

And the concentration at 2 h [25]?
The concentration at 2 h was 12.7 µM.
